The test system of data set [1] is PC-3. The data set is described as follows: Antiproliferative activity against human PC3 cells after 72 hrs by MTT assay. It is filed as functional, cell-based. The following applies: PC-3, 72 h. The procedure, abridged:
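PC-3 cells seeded at 8×10^3/well and attached 24 h. Medium replaced with serum-free RPMI containing compound (10, 50, 100 µM; DMSO stock, 0.2% DMSO at 100 µM) for 72 h at 37 °C, 5% CO2. MTT added for 4 h, solubilized, absorbance at 570 nm. % survival relative to DMSO; IC50 by nonlinear regression of log concentration vs % survival; n = 3/dose.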

Data set [2] relates to PC-3. The data set is described as follows: Antimigratory activity against human PC3 cells after 24 hrs under serum-free condition by wound-healing assay. It counts as functional, cell-based. As to conditions: PC-3, 24 h. The method in brief:
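Confluent PC-3 monolayers (>95%) were scratched with a pipette tip and washed with PBS and serum-free medium. Compounds were added at 20, 50 and 100 µM in serum-free medium, with 0.2% DMSO vehicle, for 24 h. Cells were fixed and Diff-Quick stained. Cells migrating into the wound were counted in ≥3 random fields at 400×. IC50 for 50% inhibition of migration; n = 3/dose.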

Data set [3] is filed under the species Gallus gallus. In words: Antiangiogenic activity in chicken embryo chorioallantoic membrane model assessed as number of blood vessels per 48 mm2 area around the treatment disc <12 at 1 to 50 ug/disc after 48 hrs.
The species entered for data set [4] is Gallus gallus. In words: Antiangiogenic activity in chicken embryo chorioallantoic membrane model assessed as number of blood vessels per 48 mm2 area around the treatment disc >16. 3 at 1 to 50 ug/disc after 48 hrs. It counts as functional, tissue-based. The method in brief:
(§1)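 Fertilized hen eggs incubated at 37 °C, constant humidity; shell windowed and taped, eggs kept upright. Compounds in CH2Cl2 or MeOH loaded on 2-mm cellulose nitrate discs (1, 10, 50 µg/disc), placed on CAM on day five between large vessels. Imaged at 0 h and every 6 h to 48 h. Blood vessels counted per 8.0 × 6.0 mm area around the disc, plus vessel length change. Graded on a 0–3 scale.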

Data set [5] in a line: Cytotoxicity against rat bone marrow cells assessed as inhibition of colony formation at 100 uM by clonogenic assay. It counts as cell-based. The following applies: bone marrow cell. The procedure, abridged: (§2)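 Rat femur bone marrow mononuclear cells isolated on a Histopaque-1077 gradient. 20,000 cells were plated in methylcellulose with FCS and rat recombinant GM-CSF, IL-3 and SCF (HALO kit), with compounds or vehicle. After 5 days GM-CFC colonies were measured as ATP luminescence (luciferase/luciferin) against a same-day standard curve. Results were normalized to vehicle means; n = 4; two-way ANOVA with Bonferroni tests.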

The species entered for data set [6] is Gallus gallus. The data set is described as follows: Antiangiogenic activity in chicken embryo chorioallantoic membrane model at 1 to 50 ug/disc after 48 hrs. It is filed as functional, tissue-based. The method in brief: as §1
The nature of data set [7]: Cytotoxicity against rat bone marrow cells assessed as inhibition of colony formation at 10 uM by clonogenic assay. It is filed as cell-based. The following applies: bone marrow cell. The procedure, abridged:
as §2

Data set [8] deals with PC-3. The data set is described as follows: Antiinvasive activity against human PC3 cells at 50 uM after 24 hrs by cultrex BME assay. It is filed as functional, cell-based. The method in brief: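 PC-3 cells in RPMI with 10% FBS at 37 °C, 5% CO2. The top chamber was coated with BME overnight, then seeded with 50,000 cells in serum-free RPMI. Compounds were added to the top chamber from a 6× (300 µM) solution. The lower chamber held medium with 10% FBS, fibronectin (1 µL/mL) and fMLP (10 nM). After 24 h the invaded cells were labelled with calcein-AM for 1 h, read at ex 485/em 520 nm and counted from a standard curve. n = 3.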

Structures are written as SMILES. Active and inactive are the calls of the source. The calls are words filed in the database; no cut-off is given here.

For orientation: IC50 means the concentration that gives 50% inhibition. Consider `NC(=O)Cc1cc(Br)c(OC(=O)c2ccccc2)c(Br)c1`, for which the IC50 was above 100 µM in the data set with PC-3 [1] and 12.2 µM in the data set with PC-3 [2]. In the data set filed under Gallus gallus [3], the result was Active.
As to `CCOC(=O)Cc1cc(Br)c(O)c(Br)c1`, the result in the data set filed under Gallus gallus [4] was inactive. Moreover, the IC50 in the data set on PC-3 [1] and with PC-3 [2] was above 100 µM each time. The Activity entry in data set [5] is on record as “Non-toxic”.
For `CCOC(=O)Cc1cc(Br)c(OC(=O)c2ccncc2)c(Br)c1`, the results for the IC50 in the data set on PC-3 [1] and with PC-3 [2] were above 100 µM and 44.6 µM, respectively. For the same compound, the result in the data set listed under Gallus gallus [3] was Active.
Consider `CCOC(=O)Cc1cc(Br)c(OC(=O)Cc2ccc(OC)cc2)c(Br)c1`, for which the outcome in the data set listed under Gallus gallus [6] was Active. For the same compound, the IC50 in the data set with PC-3 [1] was above 100 µM; with PC-3 [2], below 10 µM.
On to `CCOC(=O)Cc1cc(Br)c(OCc2ccccc2)c(Br)c1`, for which the IC50 with PC-3 [1] came to 29.7 µM; in the data set with PC-3 [2] it was 75.5 µM. Further, in the data set listed under Gallus gallus [3], the outcome was Active.
With `CC(=O)Oc1c(Br)cc(CC(N)=O)cc1Br`, the result in the data set filed under Gallus gallus [6] was Active. Further, the figures for the IC50 in the data set on PC-3 [1] and with PC-3 [2] were above 100 µM and 74.8 µM, respectively.
For `CCOC(=O)Cc1cc(Br)c(OC(C)=O)c(Br)c1`, the IC50 in the data set on PC-3 [1] and with PC-3 [2] was above 100 µM throughout.
As to `CCOC(=O)Cc1cc(Br)c(OC(=O)c2ccccc2)c(Br)c1`, the outcome in the data set filed under Gallus gallus [6] was Active. The IC50 in the data set on PC-3 [1] was above 100 µM; with PC-3 [2], 44.6 µM.
For the compound `NC(=O)CC1(O)C=C(Br)C(=O)C(Br)=C1` [VERONGIAQUINOL], the Activity entry in data set [7] is reported as “Toxic”.
For `COc1ccc(CC(=O)Oc2c(Br)cc(CC(N)=O)cc2Br)cc1`, the IC50 is above 100 µM with PC-3 [1] and 18.9 µM in the data set on PC-3 [2]. In the data set listed under Gallus gallus [3], the outcome was Active.
`NC(=O)Cc1cc(Br)c(O)c(Br)c1`: the outcome in the data set listed under Gallus gallus [4] was inactive. Also, the IC50 with PC-3 [1] and in the data set on PC-3 [2] was above 100 µM each time. Further, the Activity result in data set [5] was “Non-toxic”.
As to `CCOC(=O)Cc1cc(Br)c(OCCCc2ccc(OC)cc2)c(Br)c1`, the outcome in the data set listed under Gallus gallus [6] and with PC-3 [8] was Active. Also, the IC50 in the data set on PC-3 [1] stood at 40 µM; in the data set with PC-3 [2] it was 57.9 µM. For the same compound, in data set [5], the Activity entry was “Non-toxic”.
Regarding `CCOC(=O)Cc1cc(Br)c(OC/C=C(/C)CC/C=C(/C)CCC=C(C)C)c(Br)c1`, the result in the data set listed under Gallus gallus [6] and in the data set with PC-3 [8] was Active. Moreover, the IC50 in the data set with PC-3 [1] amounted to 16.5 µM; in the data set with PC-3 [2], 19.9 µM. In data set [5], the Activity entry was “Non-toxic”.
Regarding `CCOC(=O)Cc1cc(Br)c(OCCC(C)C)c(Br)c1`, the outcome in the data set filed under Gallus gallus [4] was inactive. Moreover, the figures for the IC50 with PC-3 [1] and in the data set on PC-3 [2] were 49.2 µM and 91.3 µM, respectively. In data set [5], the Activity entry is recorded as “Non-toxic”.

For the origin of these results see ChEMBL document CHEMBL1268930, “Design, synthesis, and biological evaluation of dibromotyrosine analogues inspired by marine natural products as inhibitors of human prostate cancer proliferation, invasion, and migration” (Bioorg Med Chem, 2010).
